Reference: ChEMBL document CHEMBL4627405, “A Venomics Approach Coupled to High-Throughput Toxin Production Strategies Identifies the First Venom-Derived Melanocortin Receptor Agonists” (J Med Chem, 2020)
pKi: −log10 of the molar value. Activity calls are given as the source filed them. No cut-off for these calls is given here. Positions of bridges follow the written chain, without caps; N, C: chain ends. Residues, ends and D or L forms follow the SMILES beside them.

Assays:
[1] = molecular target: Sodium channel protein type 3 subunit alpha (Homo sapiens) (UniProt Q9NY46); assay: Inhibition of human NaV1.3 at 100 uM
Method in brief: (§1)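 Two-electrode voltage clamp of oocytes injected with 50 nl cRNA (1 ng/nl) and recorded 1–4 days later at 18–22 °C. Bath was 96 mM NaCl, 2 mM KCl, 1.8 mM CaCl2, 2 mM MgCl2, 5 mM HEPES pH 7.4. Toxin was applied to the bath at 100 µM. Currents were evoked by 100 ms depolarisation to the voltage of maximal sodium current, filtered at 2 kHz and sampled at 20 kHz.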

[2] = molecular target: Sodium channel protein type 2 subunit alpha (Homo sapiens) (UniProt Q99250); assay: Inhibition of human NaV1.2 at 100 uM; method in brief: as §1
[3] = molecular target: Sodium channel protein type 1 subunit alpha (Homo sapiens) (UniProt P35498); assay: Inhibition of human NaV1.1 at 100 uM; method in brief: as §1
[4] = molecular target: T1, Melanocyte-stimulating hormone receptor (Homo sapiens, UniProt Q01726); assay: Activity at N-terminal HA-tagged and C-terminal FLAG-tagged human MC1R expressed in HEK293 cells assessed as potentiation of alpha-MSH-induced cAMP accumulation at 100 uM incubated for 3 hrs by luciferase reporter gene assay; assay type: functional, cell-based
Target sequence in this assay (Q01726 whole entry, looked up): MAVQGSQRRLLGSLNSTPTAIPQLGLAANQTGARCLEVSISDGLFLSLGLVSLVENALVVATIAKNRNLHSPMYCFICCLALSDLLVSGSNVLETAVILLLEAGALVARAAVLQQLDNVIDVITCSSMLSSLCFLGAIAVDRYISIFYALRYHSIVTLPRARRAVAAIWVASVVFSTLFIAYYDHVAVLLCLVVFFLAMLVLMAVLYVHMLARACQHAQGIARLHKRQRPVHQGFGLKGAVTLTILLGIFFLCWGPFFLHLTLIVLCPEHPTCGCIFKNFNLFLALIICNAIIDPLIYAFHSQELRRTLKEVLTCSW

Melanocortin receptor 4 [5] = molecular target: T2, Melanocortin receptor 4 (Homo sapiens, UniProt P32245); assay: Agonist activity at human MC4R expressed in HEK293 cells assessed as stimulation of cAMP accumulation at 100 uM incubated for 3 hrs by luciferase reporter gene assay; assay type: functional, cell-based
[6] = molecular target: T1, Melanocyte-stimulating hormone receptor; assay: Agonist activity at N-terminal HA-tagged and C-terminal FLAG-tagged human MC1R expressed in HEK293 cells assessed as stimulation of cAMP accumulation at 100 uM incubated for 3 hrs by luciferase reporter gene assay; assay type: functional, cell-based
Target sequence in this assay (Q01726 whole entry, looked up): as above

HEK293 = assay: Effect on cAMP production in HEK293 cells at 100 uM incubated for 3 hrs by luciferase reporter gene assay; assay type: functional, cell-based; conditions: Homo sapiens
Melanocortin receptor 5 = Melanocortin receptor 5 (Homo sapiens, UniProt P33032); assay: Displacement of [125I]-NDP-alpha-MSH from human MC5R expressed in CHO-K1 cell membranes incubated for 3 hrs by top-count beta counting
Method in brief: (§2)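 Membranes were from CHO cells stably expressing hMC1R, hMC4R or hMC5R, or from HEK293 cells expressing hMC3R. Competition used 50 pM 125I-NDP-α-MSH with varied competitor, 3 h at room temperature, in 25 mM HEPES pH 7.4, 1 mM MgCl2, 1 mM CaCl2, 0.2 g/L BSA. Nonspecific binding was set with 1 µM NDP-α-MSH. Samples were filtered on PEI-treated GF/C and scintillation counted. At least three experiments in duplicate, mean ± SEM.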

Melanocortin receptor 4 [7] = molecular target: T2, Melanocortin receptor 4; assay: Displacement of [125I]-NDP-alpha-MSH from human MC4R expressed in CHO-K1 cell membranes incubated for 3 hrs by top-count beta counting; method in brief: as §2
[8] = molecular target: T1, Melanocyte-stimulating hormone receptor; assay: Displacement of [125I]-NDP-alpha-MSH from human MC1R expressed in CHO-K1 cell membranes incubated for 3 hrs by top-count beta counting; method in brief: as §2
Target sequence in this assay (Q01726 whole entry): as the sequence (Q01726 whole entry, looked up) above

Melanocortin receptor 4 [9] = molecular target: T2, Melanocortin receptor 4; assay: Displacement of [125I]-NDP-alpha-MSH from human MC4R expressed in CHO-K1 cell membranes incubated for 3 hrs by top-count beta counting relative to control; conditions: concentration not given here; method in brief: as §2
[10] = molecular target: Sodium channel protein type 4 subunit alpha (Homo sapiens) (UniProt P35499); assay: Inhibition of human NaV1.4 at 100 uM; method in brief: as §1
[11] = molecular target: Sodium channel protein type 5 subunit alpha (Homo sapiens, UniProt Q14524); assay: Inhibition of human NaV1.5 at 100 uM; method in brief: as §1
[12] = molecular target: Sodium channel protein type 8 subunit alpha (Homo sapiens) (UniProt Q9UQD0); assay: Inhibition of human NaV1.6 at 100 uM; method in brief: as §1
[13] = molecular target: Potassium voltage-gated channel subfamily A member 1 (Homo sapiens) (UniProt Q09470); assay: Inhibition of human Kv1.1 at 100 uM
Method in brief: (§3)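 Potassium currents were recorded by two-electrode voltage clamp in oocytes 1–4 days after injecting 50 nl cRNA (1 ng/nl), at 18–22 °C. Bath was 96 mM NaCl, 2 mM KCl, 1.8 mM CaCl2, 2 mM MgCl2, 5 mM HEPES pH 7.4. Toxin was bath-applied at 100 µM. Currents were filtered at 0.5 kHz and sampled at 2 kHz.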

[14] = molecular target: Potassium voltage-gated channel subfamily A member 2 (Homo sapiens) (UniProt P16389); assay: Inhibition of human Kv1.2 at 100 uM; method in brief: as §3
[15] = molecular target: Potassium voltage-gated channel subfamily A member 3 (Homo sapiens) (UniProt P22001); assay: Inhibition of human Kv1.3 at 100 uM; method in brief: as §3
[16] = molecular target: Potassium voltage-gated channel subfamily A member 4 (Homo sapiens) (UniProt P22459); assay: Inhibition of human Kv1.4 at 100 uM; method in brief: as §3
[17] = molecular target: Potassium voltage-gated channel subfamily A member 5 (Homo sapiens) (UniProt P22460); assay: Inhibition of human Kv1.5 at 100 uM; method in brief: as §3
[18] = molecular target: Potassium voltage-gated channel subfamily A member 6 (Homo sapiens) (UniProt P17658); assay: Inhibition of human Kv1.6 at 100 uM; method in brief: as §3
[19] = molecular target: Potassium voltage-gated channel subfamily B member 1 (Homo sapiens) (UniProt Q14721); assay: Inhibition of human Kv2.1 at 100 uM; method in brief: as §3
[20] = molecular target: Voltage-gated potassium channel KCNC1 (Homo sapiens) (UniProt P48547); assay: Inhibition of human Kv3.1 at 100 uM; method in brief: as §3
[21] = molecular target: A-type voltage-gated potassium channel KCND3 (Homo sapiens, UniProt Q9UK17); assay: Inhibition of human Kv4.3 at 100 uM; method in brief: as §3
[22] = molecular target: Potassium voltage-gated channel subfamily KQT member 1 (Homo sapiens, UniProt P51787); assay: Inhibition of human Kv7.1 at 100 uM; method in brief: as §3
[23] = molecular target: Potassium voltage-gated channel subfamily KQT member 3 (Homo sapiens) (UniProt O43525); assay: Inhibition of human Kv7.3 at 100 uM; method in brief: as §3
[24] = molecular target: Voltage-gated delayed rectifier potassium channel KCNH1 (Homo sapiens) (UniProt O95259); assay: Inhibition of human Kv10.1 at 100 uM; method in brief: as §3
[25] = molecular target: Voltage-gated inwardly rectifying potassium channel KCNH2 (Homo sapiens, UniProt Q12809); assay: Inhibition of human Kv11.1 at 100 uM; method in brief: as §3
[26] = molecular target: G protein-activated inward rectifier potassium channel 1 (Homo sapiens) (UniProt P48549); assay: Inhibition of human GIRK1 at 100 uM
Method in brief: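 Two-electrode voltage clamp of cRNA-injected oocytes at 18–22 °C, holding at −70 mV. Oocytes were superfused with high-K+ solution (96 mM KCl, 2 mM NaCl, 1 mM MgCl2, 1.8 mM CaCl2, 5 mM HEPES pH 7.5). Toxin was applied to the bath at 100 µM. Currents were filtered at 0.05 kHz and sampled at 0.1 kHz.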

[27] = molecular target: Voltage-dependent T-type calcium channel subunit alpha-1I (Homo sapiens) (UniProt Q9P0X4); assay: Inhibition of human Cav3.3 at 100 uM
Method in brief: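 Oocyte two-electrode voltage clamp at 18–22 °C, 1–4 days after cRNA injection (50 nl, 1 ng/nl). Toxin was bath-applied at 100 µM. Currents were carried by 10 mM Ba2+ and elicited by 200 ms depolarisations from −90 mV to between −50 and +30 mV, filtered at 0.5 kHz and sampled at 2 kHz.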

[28] = molecular target: Acetylcholine receptor; alpha1/beta1/delta/gamma (Homo sapiens) (UniProt P02708+P07510+P11230+Q07001); assay: Inhibition of human nAChR alpha1(2)beta1gammadelta; assay type: protein-complex assay
[29] = molecular target: Neuronal acetylcholine receptor subunit alpha-7 (Homo sapiens) (UniProt P36544); assay: Inhibition of human nAChR alpha7
[30] = molecular target: Sodium channel protein type 10 subunit alpha (Homo sapiens) (UniProt Q9Y5Y9); assay: Inhibition of human NaV1.8 at 100 uM
Melanocortin receptor 3 = Melanocortin receptor 3 (Homo sapiens, UniProt P41968); assay: Displacement of [125I]-NDP-alpha-MSH from human MC3R expressed in HEK293 cell membranes incubated for 3 hrs by top-count beta counting
Melanocortin receptor 4 [31] = molecular target: T2, Melanocortin receptor 4; assay: Antagonist activity at human MC4R transiently expressed in HEK293 cells assessed as reduction in alpha-MSH-induced cAMP accumulation at 100 uM incubated for 3 hrs by luciferase reporter gene assay

T2 sequence (P32245 whole entry): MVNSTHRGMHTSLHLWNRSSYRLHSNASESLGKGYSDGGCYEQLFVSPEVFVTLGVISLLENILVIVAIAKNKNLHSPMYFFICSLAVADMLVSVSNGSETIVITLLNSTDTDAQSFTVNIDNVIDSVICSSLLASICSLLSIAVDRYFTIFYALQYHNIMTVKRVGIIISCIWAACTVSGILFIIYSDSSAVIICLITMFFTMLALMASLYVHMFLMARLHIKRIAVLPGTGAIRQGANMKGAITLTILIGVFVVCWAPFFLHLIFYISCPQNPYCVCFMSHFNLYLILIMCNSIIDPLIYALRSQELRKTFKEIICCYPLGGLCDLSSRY
Sequence of Potassium voltage-gated channel subfamily A member 4 (Homo sapiens) (P22459 whole entry): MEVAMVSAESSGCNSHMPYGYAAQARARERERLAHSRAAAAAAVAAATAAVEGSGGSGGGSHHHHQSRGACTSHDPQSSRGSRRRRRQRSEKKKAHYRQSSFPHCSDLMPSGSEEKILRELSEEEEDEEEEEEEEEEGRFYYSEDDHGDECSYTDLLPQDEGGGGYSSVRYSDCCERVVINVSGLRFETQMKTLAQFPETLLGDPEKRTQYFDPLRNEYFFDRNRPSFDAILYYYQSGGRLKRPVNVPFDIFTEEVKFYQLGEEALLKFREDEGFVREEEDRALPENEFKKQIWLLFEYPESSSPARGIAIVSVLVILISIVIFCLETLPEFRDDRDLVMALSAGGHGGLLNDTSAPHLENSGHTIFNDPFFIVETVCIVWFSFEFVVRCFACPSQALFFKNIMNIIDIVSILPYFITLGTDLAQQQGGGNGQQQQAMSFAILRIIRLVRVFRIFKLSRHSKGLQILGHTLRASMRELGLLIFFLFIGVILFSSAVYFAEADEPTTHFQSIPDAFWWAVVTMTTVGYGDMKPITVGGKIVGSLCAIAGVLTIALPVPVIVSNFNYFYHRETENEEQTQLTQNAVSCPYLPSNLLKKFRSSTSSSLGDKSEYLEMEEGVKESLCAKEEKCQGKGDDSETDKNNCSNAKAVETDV
Sequence of Sodium channel protein type 4 subunit alpha (Homo sapiens) (P35499 whole entry, looked up): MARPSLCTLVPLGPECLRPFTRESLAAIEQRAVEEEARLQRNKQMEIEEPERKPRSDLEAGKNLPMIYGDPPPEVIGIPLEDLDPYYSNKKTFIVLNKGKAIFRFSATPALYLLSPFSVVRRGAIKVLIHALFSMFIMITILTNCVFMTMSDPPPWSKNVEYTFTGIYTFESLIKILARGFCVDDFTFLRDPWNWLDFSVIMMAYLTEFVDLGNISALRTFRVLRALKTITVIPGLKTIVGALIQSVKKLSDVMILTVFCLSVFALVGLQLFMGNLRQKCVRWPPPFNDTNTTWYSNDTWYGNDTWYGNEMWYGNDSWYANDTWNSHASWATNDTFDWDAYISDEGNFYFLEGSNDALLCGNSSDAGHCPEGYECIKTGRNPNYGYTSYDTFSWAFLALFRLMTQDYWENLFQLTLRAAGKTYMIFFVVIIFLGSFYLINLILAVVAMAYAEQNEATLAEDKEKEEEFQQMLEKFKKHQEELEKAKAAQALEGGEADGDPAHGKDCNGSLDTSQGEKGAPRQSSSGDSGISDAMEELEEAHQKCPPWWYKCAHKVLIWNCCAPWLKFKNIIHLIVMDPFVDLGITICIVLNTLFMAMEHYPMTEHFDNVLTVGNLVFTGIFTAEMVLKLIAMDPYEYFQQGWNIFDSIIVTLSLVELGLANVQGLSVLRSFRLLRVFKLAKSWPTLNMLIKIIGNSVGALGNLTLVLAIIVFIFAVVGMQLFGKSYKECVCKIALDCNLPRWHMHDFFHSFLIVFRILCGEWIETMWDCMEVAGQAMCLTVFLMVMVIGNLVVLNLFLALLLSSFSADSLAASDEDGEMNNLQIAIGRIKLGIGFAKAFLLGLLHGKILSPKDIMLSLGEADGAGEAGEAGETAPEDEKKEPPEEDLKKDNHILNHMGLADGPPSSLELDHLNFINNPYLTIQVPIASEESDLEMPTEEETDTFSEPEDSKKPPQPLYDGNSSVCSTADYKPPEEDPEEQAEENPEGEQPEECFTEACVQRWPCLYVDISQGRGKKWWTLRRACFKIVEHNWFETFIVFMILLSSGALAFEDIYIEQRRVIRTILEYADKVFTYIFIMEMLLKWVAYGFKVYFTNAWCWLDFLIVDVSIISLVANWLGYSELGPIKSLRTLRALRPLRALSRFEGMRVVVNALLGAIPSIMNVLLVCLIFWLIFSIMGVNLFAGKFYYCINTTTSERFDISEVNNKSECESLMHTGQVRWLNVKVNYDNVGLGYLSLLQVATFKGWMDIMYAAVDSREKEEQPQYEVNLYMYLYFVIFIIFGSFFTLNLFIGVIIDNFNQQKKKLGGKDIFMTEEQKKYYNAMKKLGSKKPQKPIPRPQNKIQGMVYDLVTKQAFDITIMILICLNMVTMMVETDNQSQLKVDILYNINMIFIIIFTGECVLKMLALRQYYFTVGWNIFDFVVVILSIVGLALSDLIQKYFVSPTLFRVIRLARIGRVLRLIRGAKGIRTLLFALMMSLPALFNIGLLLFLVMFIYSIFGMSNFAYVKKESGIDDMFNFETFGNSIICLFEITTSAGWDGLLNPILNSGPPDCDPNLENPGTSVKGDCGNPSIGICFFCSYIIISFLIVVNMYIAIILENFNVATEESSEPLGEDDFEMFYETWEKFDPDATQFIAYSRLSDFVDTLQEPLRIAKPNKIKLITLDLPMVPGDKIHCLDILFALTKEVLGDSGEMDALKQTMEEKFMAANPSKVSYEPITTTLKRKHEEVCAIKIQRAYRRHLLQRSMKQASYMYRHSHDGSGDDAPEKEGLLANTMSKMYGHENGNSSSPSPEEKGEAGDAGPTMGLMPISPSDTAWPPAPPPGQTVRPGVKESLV
Sequence of Potassium voltage-gated channel subfamily B member 1 (Homo sapiens) (Q14721 whole entry): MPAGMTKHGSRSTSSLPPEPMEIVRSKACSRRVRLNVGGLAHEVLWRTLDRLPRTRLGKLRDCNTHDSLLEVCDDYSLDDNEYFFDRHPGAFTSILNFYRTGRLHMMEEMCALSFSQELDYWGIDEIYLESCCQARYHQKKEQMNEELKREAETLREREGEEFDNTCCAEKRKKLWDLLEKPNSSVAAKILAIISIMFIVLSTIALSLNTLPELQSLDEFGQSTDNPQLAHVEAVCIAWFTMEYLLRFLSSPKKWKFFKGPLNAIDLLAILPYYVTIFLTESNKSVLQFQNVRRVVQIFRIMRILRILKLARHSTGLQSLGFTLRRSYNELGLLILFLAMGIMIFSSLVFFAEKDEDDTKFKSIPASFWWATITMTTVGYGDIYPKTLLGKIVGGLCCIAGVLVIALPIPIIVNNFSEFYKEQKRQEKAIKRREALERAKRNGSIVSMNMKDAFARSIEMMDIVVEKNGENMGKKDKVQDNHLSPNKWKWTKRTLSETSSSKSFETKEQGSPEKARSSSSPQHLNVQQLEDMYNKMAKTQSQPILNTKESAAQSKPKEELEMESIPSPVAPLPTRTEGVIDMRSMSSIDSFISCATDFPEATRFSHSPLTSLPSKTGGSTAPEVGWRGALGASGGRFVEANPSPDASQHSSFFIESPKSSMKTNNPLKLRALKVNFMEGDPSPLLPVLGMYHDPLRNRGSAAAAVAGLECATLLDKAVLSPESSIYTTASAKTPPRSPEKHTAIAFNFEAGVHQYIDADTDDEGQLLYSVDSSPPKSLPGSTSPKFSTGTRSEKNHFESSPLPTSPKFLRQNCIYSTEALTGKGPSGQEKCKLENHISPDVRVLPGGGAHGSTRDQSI
Sequence of Melanocortin receptor 5 (P33032 whole entry): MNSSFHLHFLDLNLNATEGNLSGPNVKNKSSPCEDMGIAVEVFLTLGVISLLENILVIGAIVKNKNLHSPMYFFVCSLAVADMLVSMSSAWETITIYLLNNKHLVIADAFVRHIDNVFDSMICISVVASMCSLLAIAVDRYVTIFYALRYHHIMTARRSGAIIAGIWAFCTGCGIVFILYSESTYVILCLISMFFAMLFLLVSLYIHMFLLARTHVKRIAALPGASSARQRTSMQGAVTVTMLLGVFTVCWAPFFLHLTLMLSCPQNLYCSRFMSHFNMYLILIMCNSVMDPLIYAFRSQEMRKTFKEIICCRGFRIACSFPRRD
Sequence of Potassium voltage-gated channel subfamily A member 6 (Homo sapiens) (P17658 whole entry): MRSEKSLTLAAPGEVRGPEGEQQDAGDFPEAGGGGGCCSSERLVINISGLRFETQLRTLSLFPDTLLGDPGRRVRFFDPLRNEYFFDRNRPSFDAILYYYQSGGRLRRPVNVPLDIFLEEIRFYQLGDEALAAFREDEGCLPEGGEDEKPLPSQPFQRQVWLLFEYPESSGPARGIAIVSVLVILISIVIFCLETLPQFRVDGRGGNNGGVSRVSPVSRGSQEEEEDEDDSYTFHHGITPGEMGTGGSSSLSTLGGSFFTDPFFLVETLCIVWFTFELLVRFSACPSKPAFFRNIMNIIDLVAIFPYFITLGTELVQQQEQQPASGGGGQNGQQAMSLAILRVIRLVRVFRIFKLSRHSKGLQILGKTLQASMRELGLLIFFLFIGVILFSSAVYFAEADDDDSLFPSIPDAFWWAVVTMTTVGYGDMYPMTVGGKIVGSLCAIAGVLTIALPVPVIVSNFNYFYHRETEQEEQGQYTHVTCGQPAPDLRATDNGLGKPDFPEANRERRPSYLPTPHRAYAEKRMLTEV

SMILES	inhibition [1]	inhibition [2]	inhibition [3]	Activity [4]	Activity (Melanocortin receptor 4 [5])	Activity [6]	Activity (HEK293)	pKi (Melanocortin receptor 5)	pKi (Melanocortin receptor 4 [7])	pKi [8]	inhibition (Melanocortin receptor 4 [9])	inhibition [10]	inhibition (INH) [11]	inhibition [12]	inhibition [13]	inhibition [14]	inhibition [15]	inhibition [16]	inhibition [17]	inhibition [18]	other results
CC[C@H](C)[C@@H]1NC(=O)[C@H](C)NC(=O)[C@H](CCCCN)NC(=O)[C@H](CC(C)C)NC(=O)[C@@H]2CSSC[C@@H](C(=O)O)NC(=O)[C@H](CCCCN)NC(=O)[C@@H]3CSSC[C@H](NC(=O)[C@H](CCC(=O)O)NC(=O)[C@H](C(C)C)NC(=O)[C@H](CO)NC(=O)[C@H](C)NC(=O)[C@H](CO)NC(=O)[C@@H](NC(=O)[C@H](CCCNC(=N)N)NC(=O)[C@H](CCSC)NC(=O)[C@H](CC(=O)O)NC(=O)[C@H](CCSC)NC(=O)[C@@H](N)CCC(N)=O)CSSC[C@H](NC(=O)[C@H](CCCCN)NC(=O)CNC(=O)[C@H](Cc4ccccc4)NC(=O)[C@H]([C@@H](C)CC)NC(=O)[C@H](CO)NC(=O)CNC1=O)C(=O)N[C@@H](CCSC)C(=O)N[C@@H](CC(N)=O)C(=O)N[C@@H](CCCCN)C(=O)N[C@@H](CCCCN)C(=O)N3)C(=O)N[C@@H](CCCCN)C(=O)N[C@@H](CCC(N)=O)C(=O)N[C@@H](CCCCN)C(=O)N2 (H-QMDMRCSASVECKQKCLKAIGSIFGKCMNKKCKC-OH; disulfide 6-27, 12-32, 16-34)	inactive	inactive	inactive	Active	inactive	Active	inactive	5.66	5.59	5.54	86%	inactive	Not Active	inactive	inactive	inactive	inactive	inactive	inactive	inactive	inhibition [19]: inactive; inhibition [20]: inactive; inhibition (INH) [21]: Not Active; inhibition (INH) [22]: Not Active; inhibition [23]: inactive; inhibition [24]: inactive; inhibition (INH) [25]: Not Active; inhibition [26]: inactive; inhibition [27]: inactive; inhibition [28]: inactive; inhibition [29]: inactive; inhibition [30]: inactive; pKi (Melanocortin receptor 3): 5.41; Activity (Melanocortin receptor 4 [31]): inactive
CC[C@H](C)[C@@H]1NC(=O)[C@@H]2CCCN2C(=O)CNC(=O)[C@H](CO)NC(=O)[C@@H]2CSSC[C@@H]3NC(=O)[C@H]([C@@H](C)O)NC(=O)CNC(=O)[C@H](CSSC[C@H](NC(=O)[C@@H](N)CCCNC(=N)N)C(=O)N[C@@H](CC(C)C)C(=O)N[C@@H](Cc4cnc[nH]4)C(=O)N[C@@H](C)C(=O)NCC(=O)N[C@@H](C)C(=O)N[C@@H](C)C(=O)N2)NC(=O)[C@H](CSSC[C@@H](C(=O)N[C@H](C(=O)O)[C@@H](C)O)NC(=O)[C@H](CCCCN)NC(=O)[C@H](CCCNC(=N)N)NC(=O)[C@H](CCCNC(=N)N)NC(=O)[C@H](CO)NC3=O)NC(=O)[C@@H]2CCCN2C(=O)[C@H]([C@@H](C)CC)NC(=O)[C@H](CCCCN)NC(=O)[C@H](CCC(N)=O)NC1=O (H-RCLHAGAACSGPIQKIPCCGTCSRRKCT-OH; disulfide 2-19, 9-22, 18-27)	inactive	inactive	inactive	Active	inactive	Active	inactive	5.00	5.15	5.74	97%	inactive	Not Active	inactive	inactive	inactive	inactive	inactive	inactive	inactive	inhibition [19]: inactive; inhibition [20]: inactive; inhibition (INH) [21]: Not Active; inhibition (INH) [22]: Not Active; inhibition [23]: inactive; inhibition [24]: inactive; inhibition (INH) [25]: Not Active; inhibition [26]: inactive; inhibition [27]: inactive; inhibition [28]: inactive; inhibition [29]: inactive; inhibition [30]: inactive; pKi (Melanocortin receptor 3): 4.70; Activity (Melanocortin receptor 4 [31]): inactive
